Measured values from ChEMBL document CHEMBL1146459, “Production of biologically active taxoids by a callus culture of Taxus cuspidata” (2004).

How the values were obtained:
SF-539 = assay: Growth inhibition of human SF539 cells after 48 hrs by SRB assay; assay type: functional; settings: SF-539, 48 h
LOX IMVI = assay: Growth inhibition of human LOXIMVI cells after 48 hrs by SRB assay; assay type: functional
MCF7 = assay: Growth inhibition of human MCF7 cells after 48 hrs by SRB assay; assay type: functional; settings: MCF7, 48 h
[1] = Growth inhibition of human RXF631L cells after 48 hrs by SRB assay; assay type: functional; settings: RXF 631, 48 h
SK-OV-3 = assay: Growth inhibition of human SKOV3 cells after 48 hrs by SRB assay; assay type: functional; settings: SK-OV-3, 48 h
OVCAR-5 = assay: Growth inhibition of human OVCAR5 cells after 48 hrs by SRB assay; assay type: functional; settings: OVCAR-5, 48 h
MKN-45 = assay: Growth inhibition of human MKN45 cells after 48 hrs by SRB assay; assay type: functional; settings: MKN-45, 48 h
[2] = Reversal of multidrug resistance in human 2780AD cells assessed as [3H]vincristine accumulation at 1 ug/mL after 2 hrs relative to verapamil; assay type: functional, A2780 ADR
[3] = Reversal of multidrug resistance in human 2780AD cells assessed as [3H]vincristine accumulation at 0.1 ug/mL after 2 hrs relative to control; assay type: functional, A2780 ADR
In short: (§1)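 Multidrug-resistant human ovarian cancer 2780AD cells were exposed to taxoids at 0.1, 1 or 10 µg/mL. Radiolabelled vincristine accumulated in the cells was measured as dpm/well, using means of triplicate determinations. Results are expressed as % of vincristine accumulated relative to the control experiment. They were also scored on a seven-level index according to the range of relative accumulation.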

U-251 = assay: Growth inhibition of human U251 cells after 48 hrs by SRB assay; assay type: functional; settings: U-251, 48 h
[4] = Reversal of multidrug resistance in human 2780AD cells assessed as [3H]vincristine accumulation at 0.1 ug/mL after 2 hrs relative to verapamil; assay type: functional, A2780 ADR
[5] = Growth inhibition of human HBC4 cells after 48 hrs by SRB assay; assay type: functional; settings: HBC4, 48 h
NCI-H460 = assay: Growth inhibition of human NCI-H460 cells after 48 hrs by SRB assay; assay type: functional; settings: NCI-H460, 48 h
MDA-MB-231 = assay: Growth inhibition of human MDA-MB-231 cells after 48 hrs by SRB assay; assay type: functional; settings: MDA-MB-231, 48 h
[6] = Growth inhibition of human MKN1 cells after 48 hrs by SRB assay; assay type: functional; settings: MKN-1, 48 h
OVCAR-4 = assay: Growth inhibition of human OVCAR4 cells after 48 hrs by SRB assay; assay type: functional; settings: OVCAR-4, 48 h
SNB-78 = assay: Growth inhibition of human SNB78 cells after 48 hrs by SRB assay; assay type: functional; settings: SNB-78, 48 h
KM12 = assay: Growth inhibition of human KM12 cells after 48 hrs by SRB assay; assay type: functional; settings: KM12, 48 h
HCT-116 = assay: Growth inhibition of human HCT116 cells after 48 hrs by SRB assay; assay type: functional; settings: HCT-116, 48 h
HCC 2998 = assay: Growth inhibition of human HCC2998 cells after 48 hrs by SRB assay; assay type: functional; settings: HCC 2998, 48 h
OVCAR-3 = assay: Growth inhibition of human OVCAR-3 cells after 48 hrs by SRB assay; assay type: functional; settings: OVCAR-3, 48 h
[7] = Reversal of multidrug resistance in human 2780AD cells assessed as [3H]vincristine accumulation at 1 ug/mL after 2 hrs relative to control; assay type: functional, A2780 ADR; in short: as §1
[8] = read-out: LC50 (the source's name)
[9] = read-out: pLC50 (the source's name) (converted)

SMILES: C=C1[C@@H](OC(C)=O)CC[C@@]2(C)C[C@H](OC(C)=O)C3=C(C)C[C@H](OC(=O)C(C)CC)[C@@H]([C@@H](OC(C)=O)[C@H]12)C3(C)C (some centres not stated)
- GI50 (SF-539; read-out: GI50): 45 µM
- CC50 (SF-539; [8]): > 100 µM
- TGI (SF-539; read-out: TGI): > 100 µM
- GI50 (SF-539; read-out: pGI50 (converted)): 44.7 µM
- CC50 (SF-539; [9]): 100 µM
- TGI (SF-539; read-out: pTGI (converted)): 100 µM
- GI50 (LOX IMVI; read-out: GI50): 35 µM
- CC50 (LOX IMVI; [8]): > 100 µM
- TGI (LOX IMVI; read-out: TGI): > 100 µM
- GI50 (LOX IMVI; read-out: pGI50 (converted)): 34.7 µM
- CC50 (LOX IMVI; [9]): 100 µM
- TGI (LOX IMVI; read-out: pTGI (converted)): 100 µM
- GI50 (MCF7; read-out: GI50): 24 µM
- CC50 (MCF7; [8]): > 100 µM
- TGI (MCF7; read-out: TGI): 93 µM
- GI50 (MCF7; read-out: pGI50 (converted)): 24 µM
- CC50 (MCF7; read-out: pLC50 (converted)): > 100 µM
- TGI (MCF7; read-out: pTGI (converted)): 93.3 µM
- GI50 ([1]; read-out: GI50): 25 µM
- CC50 [1, 8]: > 100 µM
- TGI ([1]; read-out: TGI): > 100 µM
- GI50 ([1]; read-out: pGI50 (converted)): 24.5 µM
- CC50 [1, 9]: 100 µM
- TGI ([1]; read-out: pTGI (converted)): 100 µM
- GI50 (SK-OV-3; read-out: GI50): 68 µM
- CC50 (SK-OV-3; [8]): > 100 µM
- TGI (SK-OV-3; read-out: TGI): > 100 µM
- GI50 (SK-OV-3; read-out: pGI50 (converted)): 69.2 µM
- CC50 (SK-OV-3; [9]): 100 µM
- TGI (SK-OV-3; read-out: pTGI (converted)): 100 µM
- GI50 (OVCAR-5; read-out: GI50): 48 µM
- CC50 (OVCAR-5; [8]): > 100 µM
- TGI (OVCAR-5; read-out: TGI): > 100 µM
- GI50 (OVCAR-5; read-out: pGI50 (converted)): 47.9 µM
- TGI (OVCAR-5; read-out: pTGI (converted)): 100 µM
- GI50 (MKN-45; read-out: GI50): 27 µM
- CC50 (MKN-45; [8]): > 100 µM
- TGI (MKN-45; read-out: TGI): > 100 µM
- GI50 (MKN-45; read-out: pGI50 (converted)): 26.9 µM
- CC50 (MKN-45; [9]): 100 µM
- TGI (MKN-45; read-out: pTGI (converted)): 100 µM
- Activity [2]: 123%
- Activity [3]: 111%
- GI50 (U-251; read-out: GI50): 36 µM
- CC50 (U-251; [8]): > 100 µM
- TGI (U-251; read-out: TGI): > 100 µM
- GI50 (U-251; read-out: pGI50 (converted)): 36.3 µM
- CC50 (U-251; [9]): 100 µM
- TGI (U-251; read-out: pTGI (converted)): 100 µM
- Activity [4]: 95%
- GI50 ([5]; read-out: GI50): 72 µM
- CC50 [5, 8]: > 100 µM
- TGI ([5]; read-out: TGI): > 100 µM
- GI50 ([5]; read-out: pGI50 (converted)): 72.4 µM
- CC50 [5, 9]: 100 µM
- TGI ([5]; read-out: pTGI (converted)): 100 µM
- GI50 (NCI-H460; read-out: GI50): 36 µM
- CC50 (NCI-H460; [8]): > 100 µM
- TGI (NCI-H460; read-out: TGI): > 100 µM
- GI50 (NCI-H460; read-out: pGI50 (converted)): 35.5 µM
- TGI (NCI-H460; read-out: pTGI (converted)): 100 µM
- GI50 (MDA-MB-231; read-out: GI50): 18 µM
- CC50 (MDA-MB-231; [8]): > 100 µM
- TGI (MDA-MB-231; read-out: TGI): > 100 µM
- GI50 (MDA-MB-231; read-out: pGI50 (converted)): 18.2 µM
- TGI (MDA-MB-231; read-out: pTGI (converted)): 100 µM
- GI50 ([6]; read-out: GI50): 49 µM
- CC50 [6, 8]: > 100 µM
- TGI ([6]; read-out: TGI): > 100 µM
- GI50 ([6]; read-out: pGI50 (converted)): 49 µM
- TGI ([6]; read-out: pTGI (converted)): 100 µM
- GI50 (OVCAR-4; read-out: GI50): 21 µM
- CC50 (OVCAR-4; [8]): > 100 µM
- TGI (OVCAR-4; read-out: TGI): > 100 µM
- GI50 (OVCAR-4; read-out: pGI50 (converted)): 21.4 µM
- CC50 (OVCAR-4; [9]): 100 µM
- TGI (OVCAR-4; read-out: pTGI (converted)): 100 µM
- GI50 (SNB-78; read-out: GI50): 50 µM
- CC50 (SNB-78; [8]): > 100 µM
- TGI (SNB-78; read-out: TGI): > 100 µM
- GI50 (SNB-78; read-out: pGI50 (converted)): 50.1 µM
- TGI (SNB-78; read-out: pTGI (converted)): 100 µM
- GI50 (KM12; read-out: GI50): 42 µM
- CC50 (KM12; [8]): > 100 µM
- TGI (KM12; read-out: TGI): > 100 µM
- GI50 (KM12; read-out: pGI50 (converted)): 41.7 µM
- CC50 (KM12; read-out: pLC50 (converted)): > 100 µM
- TGI (KM12; read-out: pTGI (converted)): 100 µM
- GI50 (HCT-116; read-out: GI50): 30 µM
- CC50 (HCT-116; [8]): > 100 µM
- TGI (HCT-116; read-out: TGI): > 100 µM
- GI50 (HCT-116; read-out: pGI50 (converted)): 30.2 µM
- CC50 (HCT-116; [9]): 100 µM
- TGI (HCT-116; read-out: pTGI (converted)): 100 µM
- GI50 (HCC 2998; read-out: GI50): 27 µM
- CC50 (HCC 2998; [8]): > 100 µM
- TGI (HCC 2998; read-out: TGI): > 100 µM
- GI50 (HCC 2998; read-out: pGI50 (converted)): 27.5 µM
- CC50 (HCC 2998; [9]): 100 µM
- TGI (HCC 2998; read-out: pTGI (converted)): 100 µM
- GI50 (OVCAR-3; read-out: GI50): 21 µM
- CC50 (OVCAR-3; [8]): > 100 µM
- TGI (OVCAR-3; read-out: TGI): 99 µM
- GI50 (OVCAR-3; read-out: pGI50 (converted)): 20.4 µM
- CC50 (OVCAR-3; read-out: pLC50 (converted)): > 100 µM
- TGI (OVCAR-3; read-out: pTGI (converted)): 100 µM
- Activity [7]: 256%
